As a reminder, the IC50 is the concentration that inhibits the measured activity by half. A higher IC50 goes with weaker potency. As a reminder, the MIC is the least concentration at which growth counts as inhibited. A lower MIC goes with inhibition by little substance.

Experiment [1] relates to Staphylococcus aureus. Nature of the experiment: Antimicrobial activity against Staphylococcus aureus ATCC 29213. In kind it is functional, organism-based. An outline of the steps:
(§1)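 Broth microdilution in duplicate. Samples are dissolved in DMSO, serially diluted in normal saline, and mixed with inoculum from subcultured organism diluted in its incubation broth. The top final concentration is 50 µg/mL for pure compounds and 500 µg/mL for crude extracts. Controls are tetracycline, growth and media blank. OD630 is read before and after incubation, and percent growth is plotted against concentration to give IC50/MIC. MBC is found by plating 5 µL from each duplicate on agar.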

In experiment [2] the test system is Staphylococcus aureus. Briefly: Antimicrobial activity against methicillin-resistant Staphylococcus aureus ATCC 43300. Format: functional, organism-based. A digest of the protocol:
as §1

A further experiment deals with Candida albicans. Briefly: Antimicrobial activity against Candida albicans ATCC 90028. In kind it is functional. A digest of the protocol: (§2)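 Subcultured organism diluted in its incubation broth for the inoculum. Samples were dissolved in DMSO, serially diluted in normal saline and tested in duplicate, starting at a final 50 µg/mL for pure compounds and 500 µg/mL for extracts. Growth and media-only controls were included. OD630 was read before and after incubation, and IC50/MIC was taken from percent growth versus concentration. MFC/MBC came from 5 µL subcultured onto agar.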

The next experiment concerns Cryptococcus neoformans. Nature of the experiment: Antimicrobial activity against Cryptococcus neoformans ATCC 90113. Format: functional. A digest of the protocol: as §2
For a further experiment, the system named is Aspergillus fumigatus. Briefly: Antimicrobial activity against Aspergillus fumigatus ATCC 90906. In kind it is functional. An outline of the steps: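 Growth was removed from a slant into 50 mL YPD broth for the inoculum. DMSO-dissolved samples were serially diluted in saline and run in duplicate, starting at a final 50 µg/mL for pure compounds and 500 µg/mL for extracts. Amphotericin B reference, growth and blank controls were included. Endpoints were read visually. MFC came from 5 µL of each duplicate transferred to agar.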

The test system of a further experiment is Pseudomonas aeruginosa. Nature of the experiment: Antimicrobial activity against Pseudomonas aeruginosa ATCC 27853. Format: functional. A digest of the protocol: as §2
Experiment [3] concerns Mycobacterium intracellulare. Briefly: Antimicrobial activity against Mycobacterium intracellular ATCC 23068. In kind it is functional. A digest of the protocol:
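Inoculum was subcultured organism diluted in its incubation broth. Samples were dissolved in DMSO, serially diluted in saline and run in duplicate, with final concentrations starting at 50 µg/mL for pure compounds and 500 µg/mL for extracts. Tetracycline reference, growth and blank controls were included. Plates were inspected visually. MBC came from 5 µL of each well plated on agar.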

In brackets after ≈: the same amount, converted by molar mass. Activity calls are given as the source filed them. The calls are words filed in the database; no cut-off is given here.

On to `CC1=CC[C@@]2(C)CC[C@@](O)(C(C)C)[C@@H]2[C@@H](OC(=O)c2ccccc2)C1`, for which the outcome in the experiment with Staphylococcus aureus [1], in the experiment on Staphylococcus aureus [2], in the experiment with Candida albicans, in the experiment with Cryptococcus neoformans, in the experiment on Aspergillus fumigatus and in the experiment with Pseudomonas aeruginosa was inactive. In addition, the outcome in experiment [3] was inactive.

For the molecule `CC(C)[C@]1(O)CC[C@]2(C)C[C@@H]3O[C@]3(C)C[C@H](O)[C@H]21`, the outcome in the experiment with Staphylococcus aureus [1], in the experiment on Staphylococcus aureus [2], in the experiment on Candida albicans, in the experiment on Cryptococcus neoformans, with Aspergillus fumigatus and with Pseudomonas aeruginosa was inactive. Further, in experiment [3], the result was inactive.

For `COc1cc(C(=O)OCC2=CC[C@@]3(C)CCC(C(C)C)=C3CC2)ccc1O`, the outcome in the experiment with Staphylococcus aureus [1], in the experiment with Staphylococcus aureus [2], in the experiment on Candida albicans, in the experiment on Cryptococcus neoformans, in the experiment with Aspergillus fumigatus and with Pseudomonas aeruginosa was inactive. In experiment [3], the result was inactive.

Regarding `CC(C)C1=C2CCC(COC(=O)c3ccc(O)cc3)=CC[C@@]2(C)CC1`, the IC50 was 1.5 µg/mL (≈ 4.41 µM) with Staphylococcus aureus [1] and 2 µg/mL (≈ 5.87 µM) in the experiment with Staphylococcus aureus [2]. In addition, the minimal inhibitory concentration (MIC) (in the experiment with Candida albicans; in the experiment on Cryptococcus neoformans; with Aspergillus fumigatus; against Pseudomonas aeruginosa; in experiment [3]) was 6.25 µg/mL (≈ 18.4 µM) throughout.

With `CC1=CC[C@@]2(C)CC[C@@](O)(C(C)C)[C@@H]2[C@@H](O)C1`, the outcome with Staphylococcus aureus [1], in the experiment on Staphylococcus aureus [2], with Candida albicans, in the experiment on Cryptococcus neoformans, in the experiment on Aspergillus fumigatus and in the experiment on Pseudomonas aeruginosa was inactive. For the same molecule, the outcome in experiment [3] was inactive.

For the origin of these results see ChEMBL document CHEMBL1150807, “Daucane sesquiterpenes from Ferula hermonis” (J Nat Prod, 2001).
